ChEMBL document CHEMBL3407377, “Synthesis and pharmacological evaluation of benzannulated derivatives as potent and selective sigma-1 protein ligands” (Eur J Med Chem, 2015)

How the values were obtained:
[1] = Ratio of IC50 for human SY5Y cells to Ki for sigma 1 receptor in human Jurkat cells
How it was run: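 Selectivity index was calculated as the SY5Y cytotoxicity IC50 divided by the S1R Ki. The IC50 came from a colorimetric MTT viability assay on human neuroblastoma SY5Y cells dosed up to 100 μM. The Ki came from [3H](+)-pentazocine competition binding on Jurkat cell membranes.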

Jurkat = experiment: Selectivity ratio of Ki for sigma2 receptor in human Jurkat cells to Ki for sigma1 receptor human Jurkat cells; format: cell-based
How it was run: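 Both affinities came from radioligand competition on Jurkat cell membranes. S1R used [3H](+)-pentazocine. S2R used [3H]-DTG with excess unlabelled (+)-pentazocine. Ki values were derived from IC50s, and the ratio was calculated as Ki(S2R)/Ki(S1R).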

[2] = Cytotoxicity against human SH-SY5Y cells assessed as cell viability after 72 hrs by MTT assay; format: cell-based
How it was run: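 Human neuroblastoma SY5Y cells were exposed to a range of concentrations up to 100 μM. Viability was read by colorimetric MTT assay, and the IC50 was taken from it.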

[3] = biological target: Sigma non-opioid intracellular receptor 1 (Homo sapiens, UniProt Q99720); experiment: Displacement of [3H](+)Pentazocine from sigma 1 receptor in human Jurkat cells after 120 mins by liquid scintillation counting analysis; format: cell-based
Sequence of Sigma non-opioid intracellular receptor 1 (Q99720 whole entry): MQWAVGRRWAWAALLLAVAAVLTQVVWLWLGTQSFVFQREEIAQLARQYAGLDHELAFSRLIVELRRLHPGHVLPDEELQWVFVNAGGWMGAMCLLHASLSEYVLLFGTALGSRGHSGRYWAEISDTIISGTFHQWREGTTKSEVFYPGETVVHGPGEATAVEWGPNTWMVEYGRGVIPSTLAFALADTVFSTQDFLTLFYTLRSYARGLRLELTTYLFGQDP

SMILES	Ratio [1]	Ratio Ki (Jurkat)	IC50 [2] [µM]	Ki [3] [µM]
CN(CCCn1c(=O)sc2ccc(Br)cc21)Cc1ccccc1	8417	35	26.5	0.0031
CN(CCCn1c(=O)oc2ccc(Br)cc21)Cc1ccccc1	11463	13	14.2	0.0012
CN(CCCN1C(=O)CSc2ccc(Br)cc21)Cc1ccccc1	8631	22	18.7	0.0022
CN(CCCN1C(=O)[C@@H]2Cc3ccccc3CN2C1=O)Cc1ccccc1			> 100	
O=C1COc2ccc(Br)cc2N1CCCN1Cc2ccccc2C1			> 100	> 0.1
O=c1oc2ccccc2n1CCCN1Cc2ccccc2C1			> 100	> 0.1
CN(CCCn1c(=O)oc2cc(Br)ccc21)Cc1ccccc1	63291	37	58.8	0.0009
CN(CCCn1c(=O)n(C)c2ccccc21)Cc1ccccc1			73.8	> 0.1
O=c1sc2cc(Br)ccc2n1CCCN1Cc2ccccc2C1	5471		31.4	0.0057
CN(CCCN1C(=O)COc2ccc(Br)cc21)Cc1ccccc1			13.4	> 0.1
O=C1[C@@H]2Cc3ccccc3CN2C(=O)N1CCCN1Cc2ccccc2C1		78		0.0053
O=c1sc2ccccc2n1CCCN1Cc2ccccc2C1	>3000		> 100	0.0303
Cn1c(=O)n(CCCN2Cc3ccccc3C2)c2ccccc21			> 100	> 0.1
O=c1oc2cc(Br)ccc2n1CCCN1Cc2ccccc2C1			> 100	> 0.1
Cc1nc2ccccc2n1CCCN(C)Cc1ccccc1			50.2	> 0.1
CN(CCCn1c(=O)sc2cc(Br)ccc21)Cc1ccccc1	23250	48	13.2	0.0006
CN(CCCn1c(=O)sc2ccccc21)Cc1ccccc1	973		10	0.0103
CN(CCCn1c(=O)sc2ccc(Cl)cc21)Cc1ccccc1	2124	35	9.9	0.0047
CN(CCCn1c(=O)oc2ccccc21)Cc1ccccc1			> 100	> 0.1
CN(CCCn1c(=O)oc2ccc(Cl)cc21)Cc1ccccc1	15500	16	> 100	0.0064
